# Reference: article PMC9421316 (Heliyon, 2022)
# Read-outs that look alike come from different tables or passages of the source. Ends that are not written are not given here.
# Legend:
# [1] = cited from earlier work
# [2] = diluted WSS from periodontally healthy individuals, HPLC, ref McDonald et al. 8, cited from earlier work
# [3] = Degradation mode of histatins in pooled 1:10 diluted WSS, cationic PAGE; assay type: in vitro ADME, human; conditions: 100 μg/mL, 37 °C
# In short: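 Unstimulated whole saliva from adolescents (n = 8/group: spastic CP with gingivitis, no CP/no gingivitis, no CP with gingivitis) was held on ice ≤3 h, spun at 1,500×g for 2 min then 14,000×g for 20 min at 4 °C, and the supernatant stored at -80 °C. Supernatant was diluted 1:10 in distilled water and pooled by group. Synthetic histatin 1 or 5 (final 100 μg/mL) was incubated at 37 °C for 0–48 h, with aliquots boiled 5 min. Samples were dried, desalted, and run on 20% cationic PAGE; band intensity was compared with time zero.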
# [4] = assay type: in vitro ADME, human; conditions: for % BD (mean ± S.D.): all groups and time points
sequence,measurement,setting,value
DSHEKRHHGYRRKFHEKHHSHREFPFYGDYGSNYLYDN [histatin 1],histatin 1 degraded,[1]; 1.5 h of incubation with WSS,approximately 50%
same,time after which totally degraded,[1]; incubation with WSS,40 h
same,intact protein degraded,[2]; 0.5 h,28%
same,intact protein degraded,[2]; 2 h,83%
same,time after which degradation fragments were observed on cationic PAGE,[3]; pooled G2 WSS diluted 1:10,8 h
same,time after which degradation fragments were observed on cationic PAGE,[3]; pooled G3 WSS diluted 1:10,8 h
same,"speed of degradation, G1 relative to G2 and G3","[4]; during a 48 h interval, 1:10 diluted WSS",1.78 times
same,"remaining at 48 h, 100 μg/mL","[4]; human, individual whole saliva supernatant (WSS) diluted 1:10",56%
same,"metabolised at 4 h, 100 μg/mL","[4]; human, whole saliva supernatant (WSS) diluted 1:10, reduction in band density, G2 and G3 (stated together), 1:10 diluted WSS, 37 °C, printed as after 4 h of incubation",~14%
same,% BD (mean ± S.D.),"[4]; saliva of female subjects, 1:10 diluted WSS",79.3 ± 23.6%
same,% BD (mean ± S.D.),"[4]; saliva of male subjects, 1:10 diluted WSS",77.6 ± 20.9%
